Experimental data collected from several papers.
Lines come from different studies, so protocols differ.
Target: Serine/threonine-protein kinase PAK 5 (PAK5, Homo sapiens, UniProt Q9P286)

| SMILES | observed | mode | technique | tested at | measurement | result |
| --- | --- | --- | --- | --- | --- | --- |
| Cc1noc([C@H]2C[C@@H](c3ccc(C(F)(F)F)cc3)CN(C(=O)N3CCS(=O)(=O)C3)C2)n1 | cell-free assay |  | competition with immobilised ligand | 1 µM | remaining binding | 100% |
| Cn1c(=O)n(-c2ccc(C(C)(C)C#N)cc2)c2c3cc(-c4cnc5ccccc5c4)ccc3ncc21 | enzyme activity | inhibitor |  | 10 µM | remaining activity | 90% |
| Cc1c[nH]c2nccc(Oc3c(F)cc(Nc4cc(Cl)nc(N)n4)cc3F)c12 | cell-free assay |  | competition with immobilised ligand | 0.1 µM | remaining binding | 92% |
| Cc1cnc(NC2CCOCC2)nc1-n1cnc(C(=O)NC(CN)c2cc(F)cc(Cl)c2)c1 (centres unmarked) | enzyme activity | inhibitor | radiometric | 1 µM | remaining activity | 83% |
| CC/C(=N\NC(=O)NCc1cccc(O)c1)c1ccc(O)c(C)c1O | enzyme activity | inhibitor |  | 0.1 µM | inhibition | -3.9% |
| CS(=O)(=O)CCNCc1ccc(-c2ccc3ncnc(Nc4ccc(OCc5cccc(F)c5)c(Cl)c4)c3c2)o1 | cell-free assay |  |  | 0.5 µM | remaining signal | 98.5% |
| CC(C)(C)c1nc2c(s1)c1nc(N)ncc1c1ccc(NS(=O)(=O)c3c(F)cccc3F)c(F)c12 | enzyme activity | inhibitor | radiometric | 1 µM | remaining activity | 77% |
| Cc1cc(NC(=O)c2cccc3cc(-c4cccc5[nH]nc(N)c45)ccc23)ccc1F | enzyme activity | inhibitor |  | 0.1 µM | activity vs control | 88% |
| CNC(=O)c1cc(Oc2ccc(NC(=O)Nc3ccc(Cl)c(C(F)(F)F)c3)cc2)ccn1 | enzyme activity | inhibitor |  | 10 µM | inhibition | -21% |
| Cc1sc(C(=O)NC2COC2)cc1-n1cc(NC(=O)Nc2c(F)cccc2Cl)cn1 | enzyme activity | inhibitor |  | 10 µM | remaining activity | 103% |
| C[C@@H]1CN(c2cc(-c3nn(C)c4ccc(OC5(C)CC5)cc34)ncn2)C[C@H](C)O1 | cell-free assay |  | competition with immobilised ligand | 1 µM | remaining binding | 84% |
| CCN(CC)c1ccc(C2=NNC(=O)CC2C)cc1[N+](=O)[O-] (centres unmarked) | enzyme activity | inhibitor |  | 10 µM | remaining activity | 5% |
| CCC(=N\O)/C(C)=C/c1ccc(F)cc1 | cell-free assay |  | competition with immobilised ligand | 1 µM | remaining binding | 100% |
| COc1cc(Cl)c(C(=O)N[C@@H](CN[C@H]2CC[C@@H](N)CC2)Cc2ccc(C#N)cc2)cc1-c1ccc(CN[C@H](C)c2ccc(C)cc2)o1 | enzyme activity | inhibitor |  | 1 µM | remaining activity | 103% |
| CC(C)(C)C(=O)c1sc(NC2CCCCC2)nc1N | enzyme activity | inhibitor |  | 10 µM | remaining activity | 110% |
| O=C1Nc2ccc(Cl)cc2C1=Cc1cc(Cl)c(O)c(Cl)c1 | cell-free assay |  |  | 0.5 µM | remaining signal | 91.5% |
| Cc1nccc(COC(=O)N2C[C@@H]3[C@@H](CNC(=O)c4ccc5[nH]nnc5c4)[C@@H]3C2)n1 | cell-free assay |  | competition with immobilised ligand | 1 µM | remaining binding | 92% |
| COc1cc(Nc2cnc(C#N)c(O[C@H](C)CN(C)C)n2)ncc1-c1cnn(C)c1 | enzyme activity | inhibitor | radiometric | 1 µM | remaining activity | 93% |
| COCCOc1nc(-c2ccc(Cl)nc2)nc2c1CN(C(=O)c1ncn3ccccc13)CC2 | cell-free assay |  | competition with immobilised ligand | 0.1 µM | remaining binding | 100% |
| FC(F)(F)Oc1cccc(-c2cnc3ccc(-c4ccncc4)nn23)c1 | enzyme activity | inhibitor | radiometric | 1 µM | activity vs control | 72% |
